Measurements pooled from the literature.
Compare with care: the assays were run in different laboratories.
Target: Serine/threonine-protein kinase MAK (MAK, Homo sapiens, UniProt P20794)
Residues used in one study (P20794 1-623): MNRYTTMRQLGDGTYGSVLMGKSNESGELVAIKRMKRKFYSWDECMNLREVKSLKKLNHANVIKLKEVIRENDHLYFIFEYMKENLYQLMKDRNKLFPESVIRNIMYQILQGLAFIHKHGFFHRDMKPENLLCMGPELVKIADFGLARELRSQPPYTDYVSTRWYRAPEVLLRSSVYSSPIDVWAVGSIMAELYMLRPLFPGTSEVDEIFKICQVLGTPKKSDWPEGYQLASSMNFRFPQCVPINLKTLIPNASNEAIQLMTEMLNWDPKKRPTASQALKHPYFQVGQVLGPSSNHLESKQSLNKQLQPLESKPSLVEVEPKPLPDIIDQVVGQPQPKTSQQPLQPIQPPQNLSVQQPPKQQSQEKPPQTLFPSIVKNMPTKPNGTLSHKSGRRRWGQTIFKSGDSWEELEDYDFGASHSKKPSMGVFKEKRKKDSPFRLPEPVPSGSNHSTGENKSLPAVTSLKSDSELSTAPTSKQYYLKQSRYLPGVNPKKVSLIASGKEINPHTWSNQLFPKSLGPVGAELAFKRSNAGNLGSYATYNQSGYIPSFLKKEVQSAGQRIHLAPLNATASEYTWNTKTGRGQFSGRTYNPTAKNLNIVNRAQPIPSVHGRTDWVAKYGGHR

assay	conditions	quantity	value	Compound
enzyme activity, inhibitor	1 µM	activity vs control	120%	Cc1ccc(C(=O)NCc2ccsc2)cc1C#Cc1cn(C(C)C)c2ncnc(N)c12
binding, competition with immobilised ligand	1 µM	remaining binding	89%	NS(=O)(=O)c1cc(NC(=O)C2(c3ccccc3Cl)CC2)ccc1Oc1cccc(Cl)c1
cell-free assay	20 µM	remaining signal	7.9%	Nc1ncnc2occ(-c3ccc(NC(=O)Nc4cc(C(F)(F)F)ccc4F)cc3)c12
enzyme activity	23.5 nM	remaining activity	93%	Cc1ccc(C(=O)Nc2ccc(CN3CCN(C)CC3)c(C(F)(F)F)c2)cc1C#Cc1cnc2cccnn12
enzyme activity, inhibitor	10 µM	remaining activity	120%	Cc1sc(C(=O)NC2COC2)cc1-n1cc(NC(=O)Nc2c(F)cccc2Cl)cn1
cell-free assay, competition with immobilised ligand	0.1 µM	remaining binding	99%	CC(C)CC(=O)N1CCc2nc(-c3ccc(Br)cc3)nc(N(C)Cc3ccccc3)c2C1
enzyme activity, inhibitor	1 µM	inhibition	3%	CN1CC(Oc2cnc(C#N)cc2-c2ccn3nc(NC(=O)C4CC4)cc3c2)C1
enzyme activity, inhibitor	5 µM	remaining activity	97.6%	O=C(Nc1cnn(-c2csc(C(=O)NC3COC3)c2)c1)Nc1c(F)cccc1Cl
